Blank lines part the entries; values can stand above or below the compound they belong to. Activity calls are given as the source filed them. No cut-off for these calls is given here.
Columns and labels:
Rattus norvegicus [1] = assay: Reduction in wrap restraint stress-induced defecation in rat diarrhea-predominant irritable bowel syndrome model at 30 to 100 mg/kg, po administered 1 hr prior to induction of stress; type: functional, organism-based
How it was run: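 Lightly anesthetized rats had upper bodies wrapped with adhesive tape, then returned to observation cages; feces counted 1 h after wrapping. Compound or vehicle given orally 1 h before restraint; unwrapped animals as normal group. n = 8 per group, mean (SD); Wilcoxon and nonparametric Dunnett's tests.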

[2] = molecular target: T1, 5-hydroxytryptamine receptor 1A (Homo sapiens) (UniProt P08908); assay: Displacement of [3H]8-OH-DPAT from human 5HT1A receptor expressed in CHO cells at 100 nM by liquid scintillation counting; type: cell-based
T1 sequence (whole entry): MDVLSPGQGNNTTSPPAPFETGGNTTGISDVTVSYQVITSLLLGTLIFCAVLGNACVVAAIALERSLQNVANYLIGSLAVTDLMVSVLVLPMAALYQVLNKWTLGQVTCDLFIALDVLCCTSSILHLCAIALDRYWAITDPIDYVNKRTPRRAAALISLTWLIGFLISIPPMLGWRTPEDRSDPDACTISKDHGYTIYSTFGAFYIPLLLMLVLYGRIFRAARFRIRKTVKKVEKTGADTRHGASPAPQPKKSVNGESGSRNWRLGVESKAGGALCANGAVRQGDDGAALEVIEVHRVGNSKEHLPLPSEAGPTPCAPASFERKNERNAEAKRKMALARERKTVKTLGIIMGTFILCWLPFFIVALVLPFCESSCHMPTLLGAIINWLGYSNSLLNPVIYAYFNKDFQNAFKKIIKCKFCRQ
How it was run: (§1)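 CHO-cell membranes with human 5-HT1A were incubated with 0.25 nmol/L [3H]8-OH-DPAT (final) for 60 min at 27 °C. Buffer: 50 mM Tris-HCl, 10 mM MgSO4, 0.5 mM EDTA, 0.1% ascorbic acid, pH 7.4. Compound came from 270 μmol/L DMSO stock, diluted in buffer. Filtration was through GF/C presoaked in 0.3% polyethyleneimine, with two cold Tris washes. Run in duplicate or triplicate; percent inhibition of binding calculated.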

[3] = molecular target: T1, 5-hydroxytryptamine receptor 1A (Homo sapiens); assay: Displacement of [3H]8-OH-DPAT from human 5HT1A receptor expressed in CHO cells at 1000 nM by liquid scintillation counting; type: cell-based; how it was run: as §1
[4] = molecular target: T2, 5-hydroxytryptamine receptor 3A (Homo sapiens) (UniProt P46098); assay: Displacement of [3H]BRL-43694 from human 5HT3 receptor expressed in HEK293 cells at 100 nM by liquid scintillation counting; type: cell-based
T2 sequence (whole entry): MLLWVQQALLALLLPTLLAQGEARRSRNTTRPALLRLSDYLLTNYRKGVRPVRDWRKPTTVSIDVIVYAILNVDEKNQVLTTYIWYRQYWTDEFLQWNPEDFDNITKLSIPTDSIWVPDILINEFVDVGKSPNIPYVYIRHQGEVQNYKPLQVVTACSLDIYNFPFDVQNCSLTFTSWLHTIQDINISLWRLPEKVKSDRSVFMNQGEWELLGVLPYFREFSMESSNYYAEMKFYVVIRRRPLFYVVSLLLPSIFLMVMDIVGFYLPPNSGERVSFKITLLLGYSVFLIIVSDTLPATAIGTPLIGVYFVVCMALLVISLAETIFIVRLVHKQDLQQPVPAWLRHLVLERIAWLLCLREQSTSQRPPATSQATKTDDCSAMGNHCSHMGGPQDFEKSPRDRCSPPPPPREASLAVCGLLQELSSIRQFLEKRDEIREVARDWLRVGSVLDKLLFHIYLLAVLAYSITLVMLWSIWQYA
How it was run: (§2)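 HEK-293 membranes expressing human 5-HT3 were incubated with 0.5 nmol/L [3H]BRL-43694 (final) for 60 min at 25 °C. Buffer: 50 mM Tris-HCl, 5 mM MgCl2, 1 mM EDTA, pH 7.5. Compound came from 270 μmol/L DMSO stock, diluted in buffer. Filtration was through GF/B presoaked in 0.5% polyethyleneimine, with two cold Tris washes. Run in duplicate or triplicate; percent inhibition calculated.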

[5] = molecular target: T2, 5-hydroxytryptamine receptor 3A (Homo sapiens); assay: Displacement of [3H]BRL-43694 from human 5HT3 receptor expressed in HEK293 cells at 1000 nM by liquid scintillation counting; type: cell-based; how it was run: as §2
[6] = molecular target: T3, 5-hydroxytryptamine receptor 1A (Homo sapiens, UniProt P08908); assay: Agonist activity at human cloned 5HT1A receptor expressed in CHO cells assessed as stimulation of [35S]GTPgammaS binding after 30 mins by liquid scintillation counting; type: functional, cell-based
T3 sequence (P08908 whole entry): T1 sequence (whole entry)
How it was run: (§3)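 Membranes from CHO cells expressing human 5-HT1A were diluted in 20 mM HEPES/3 mM MgCl2/120 mM NaCl, pH 7.4. They were preincubated with 20 μM GDP and test drug for 20 min at 30 °C, then held on ice for 15 min. [35S]GTPγS (100 pM) was added for 30 min at 30 °C. Samples were filtered, washed with cold HEPES/MgCl2 buffer, and bound radioactivity counted; EC50 and Emax reported.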

[7] = molecular target: T4, 5-hydroxytryptamine receptor 3A (Homo sapiens, UniProt P46098); assay: Displacement of [3H]BRL-43694 from human 5HT3 receptor expressed in HEK293 cells by liquid scintillation counting; type: cell-based; how it was run: as §2
T4 sequence (P46098 whole entry): T2 sequence (whole entry)

Rattus norvegicus [8] = assay: Induction of 5HT1A receptor-mediated behavioral activity in rat assessed as appearance of flat body posture at 10 mg/kg, iv after 30 mins; type: functional, organism-based; design: dose 10 mg/kg
How it was run: (§4)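 Rats were conditioned to test procedures over 2 weeks and acclimated to the test cage for 1 h. Vehicle was saline containing diluted HCl. Lower lip retraction and flat body posture were scored on a 0–3 scale at 5, 10, 20 and 30 min after dosing.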

[9] = molecular target: T3, 5-hydroxytryptamine receptor 1A; assay: Displacement of [3H]8-OH-DPAT from human 5HT1A receptor expressed in CHO cells by liquid scintillation counting; type: cell-based; how it was run: as §1
Rattus norvegicus [10] = assay: Effect on 5HT1A receptor-mediated hypothermic effect in rat assessed as change in rectal temperature at 10 mg/kg, iv after 30 mins; type: functional, organism-based; design: dose 10 mg/kg
How it was run: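 Rats were conditioned over 2 weeks and acclimated to the cage for 1 h before dosing (vehicle: saline with diluted HCl). Rectal temperature was recorded with a thermistor probe inserted 3 cm, before and 30 min after administration. The change in temperature was reported.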

Rattus norvegicus [11] = assay: Induction of 5HT1A receptor-mediated lower lip retraction behavior in rat at 10 mg/kg, iv after 30 mins; type: functional, organism-based; design: dose 10 mg/kg; how it was run: as §4
[12] = molecular target: T5, 5-hydroxytryptamine receptor 3A (Cavia porcellus) (UniProt O70212); assay: Inhibition of 5HT3 receptor-mediated contraction of guinea pig ileum at 1 umol/L after 20 mins relative to control; type: tissue-based
T5 sequence (whole entry): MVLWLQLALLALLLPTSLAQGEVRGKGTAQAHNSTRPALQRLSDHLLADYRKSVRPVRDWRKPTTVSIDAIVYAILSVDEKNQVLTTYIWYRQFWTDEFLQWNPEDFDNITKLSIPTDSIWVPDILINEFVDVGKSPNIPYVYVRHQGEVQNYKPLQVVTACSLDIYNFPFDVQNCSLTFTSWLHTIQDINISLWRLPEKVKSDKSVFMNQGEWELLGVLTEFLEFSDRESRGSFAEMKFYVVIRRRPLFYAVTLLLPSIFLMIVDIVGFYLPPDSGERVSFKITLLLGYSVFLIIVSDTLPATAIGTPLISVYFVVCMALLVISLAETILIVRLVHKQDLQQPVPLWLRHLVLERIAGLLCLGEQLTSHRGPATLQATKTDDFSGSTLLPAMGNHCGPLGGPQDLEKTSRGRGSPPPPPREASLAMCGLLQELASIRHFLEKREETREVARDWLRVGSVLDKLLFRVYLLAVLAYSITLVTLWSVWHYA
How it was run: (§5)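 Ileum strips in Tyrode solution at 37 °C, gassed 5% CO2/95% O2, isotonic contractions under 1 g load. After at least 3 stable contractions to 10 μM 2-methyl-5-HT, tissue exposed to compound or DMSO vehicle for 20 min, then 10 μM 2-methyl-5-HT re-added; contraction expressed as % inhibition of control.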

Rattus norvegicus [13] = assay: […] activity in rat assessed as inhibition of 5HT-induced bradycardia at 100 ug/kg, iv by von Benzold-Jarisch reflex assay; type: functional
[14] = molecular target: T5, 5-hydroxytryptamine receptor 3A (Cavia porcellus); assay: Inhibition of 5HT3 receptor-mediated contraction of guinea pig ileum at 0.1 umol/L after 20 mins relative to control; type: tissue-based; how it was run: as §5
[15] = molecular target: T1, 5-hydroxytryptamine receptor 1A (Homo sapiens); assay: Agonist activity at human cloned 5HT1A receptor expressed in CHO cells assessed as stimulation of [35S]GTPgammaS binding at 900 uL after 30 mins by liquid scintillation counting; type: functional, cell-based; how it was run: as §3
Rattus norvegicus [16] = assay: […] activity in rat assessed as inhibition of 5HT-induced bradycardia at 10 ug/kg, iv by von Benzold-Jarisch reflex assay; type: functional
[17] = Ratio of drug level in brain to blood in Sprague-Dawley rat at 3 mg/kg, po after 2 hrs; type: ADME, organism-based; design: dose 3 mg/kg, route oral
How it was run: (§6)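 Rats dosed 3 mg/kg orally; total compound levels measured in brain and blood at 2, 4 and 8 h, brain/blood ratio derived. Mean ± SD of three rats.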

[18] = molecular target: 5-hydroxytryptamine receptor 2A (Rattus norvegicus) (UniProt P14842); assay: Inhibition of rat 5HT2 receptor AT 0.1 uM
Sequence of 5-hydroxytryptamine receptor 2A (Rattus norvegicus) (P14842 whole entry): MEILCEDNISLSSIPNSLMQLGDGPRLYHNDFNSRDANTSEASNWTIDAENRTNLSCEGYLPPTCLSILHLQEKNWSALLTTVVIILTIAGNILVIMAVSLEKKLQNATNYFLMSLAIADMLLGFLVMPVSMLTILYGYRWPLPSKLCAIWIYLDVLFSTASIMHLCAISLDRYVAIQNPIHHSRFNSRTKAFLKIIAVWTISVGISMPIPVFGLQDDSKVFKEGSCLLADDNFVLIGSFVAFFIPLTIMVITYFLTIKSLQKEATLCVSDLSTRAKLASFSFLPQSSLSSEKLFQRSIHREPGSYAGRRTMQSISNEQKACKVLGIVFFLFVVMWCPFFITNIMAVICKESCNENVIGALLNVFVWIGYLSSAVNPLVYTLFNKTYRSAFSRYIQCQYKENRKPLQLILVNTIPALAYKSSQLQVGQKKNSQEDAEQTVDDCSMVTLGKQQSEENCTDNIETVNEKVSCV

[19] = molecular target: Adrenergic receptor alpha-1 (Rattus norvegicus) (UniProt P15823+P23944+P43140); assay: Inhibition of rat alpha1 adrenergic receptor at 0.1 uM
[20] = Ratio of drug level in brain to blood in Sprague-Dawley rat at 3 mg/kg, po after 8 hrs; type: ADME, organism-based; design: dose 3 mg/kg, route oral; how it was run: as §6
[21] = Drug level in Sprague-Dawley rat brain at 3 mg/kg, po after 8 hrs by HPLC analysis; type: ADME, organism-based; design: dose 3 mg/kg, route oral; conditions: read-out: Drug uptake
How it was run: (§7)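 Total compound concentration was measured in brain and blood at 2, 4 and 8 h after a single oral 3 mg/kg dose. Brain/blood ratio was also derived. Values are mean ± SD of three rats.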

[22] = Drug level in Sprague-Dawley rat brain at 3 mg/kg, po after 4 hrs by HPLC analysis; type: ADME, organism-based; design: dose 3 mg/kg, route oral; conditions: read-out: Drug uptake; how it was run: as §7
[23] = Drug level in Sprague-Dawley rat blood at 3 mg/kg, po after 4 hrs by HPLC analysis; type: ADME, organism-based; design: dose 3 mg/kg, route oral; conditions: whole blood, read-out: Drug uptake; how it was run: as §7
[24] = Drug level in Sprague-Dawley rat blood at 3 mg/kg, po after 8 hrs by HPLC analysis; type: ADME, organism-based; design: dose 3 mg/kg, route oral; conditions: whole blood, read-out: Drug uptake; how it was run: as §7
[25] = Drug level in Sprague-Dawley rat blood at 3 mg/kg, po after 2 hrs by HPLC analysis; type: ADME, organism-based; design: dose 3 mg/kg, route oral; conditions: whole blood, read-out: Drug uptake; how it was run: as §7
[26] = Drug level in Sprague-Dawley rat brain at 3 mg/kg, po after 2 hrs by HPLC analysis; type: ADME, organism-based; design: dose 3 mg/kg, route oral; conditions: read-out: Drug uptake; how it was run: as §7
[27] = Ratio of drug level in brain to blood in Sprague-Dawley rat at 3 mg/kg, po after 4 hrs; type: ADME, organism-based; design: dose 3 mg/kg, route oral; how it was run: as §6

Compound: O=C1[C@@H]2[C@H]3CC[C@H](C3)[C@@H]2C(=O)N1CCCCN1CCN(c2ncccn2)CC1
- inhibition (Rattus norvegicus [1]): inactive

- inhibition [2]: 76.9%
- inhibition [3]: 96.3%
- inhibition [4]: 1.4%
- inhibition [5]: 18.4%
Compound: Nn1c(=O)c2c(nc1[C@H]1CC[C@H](N3CCN(c4ccc5ccccc5n4)CC3)CC1)CCCC2

- EC50 [6]: 0.0137 µM
- IC50 [7]: 0.0591 µM
- IC50 [9]: < 0.01 µM
- inhibition [12]: 100%
- inhibition [14]: 97.1%
- Emax [15]: 93.5%
Compound: Cc1cc(N2CCN(CCCCc3nc4c(c(=O)n3N)CCCC4)CC2)nc2ccccc12
- Activity (Rattus norvegicus [8]): inactive
- Activity (Rattus norvegicus [10]): inactive
- Activity (Rattus norvegicus [11]): inactive
- inhibition in vivo at 0.1 mg/kg (Rattus norvegicus [13]): 64.5%

- Kp at 2 h [17]: 7.11
- inhibition [18]: 78%
- EC50 [6]: 0.0307 µM
- inhibition [19]: 63%
- IC50 [7]: 0.0457 µM
- IC50 [9]: < 0.01 µM
- Kp at 8 h [20]: 7.65
- concentration at 8 h [21]: 204 nM
- concentration at 4 h [22]: 367 nM
- concentration at 4 h [23]: 55.5 nM
- concentration at 8 h [24]: 28.3 nM
- concentration at 2 h [25]: 97.4 nM
- concentration at 2 h [26]: 685 nM
- Kp at 4 h [27]: 6.59
- inhibition [12]: 90.1%
- Emax [15]: 94.7%
Compound: Nn1c(CCCCN2CCN(c3ccc4ccccc4n3)CC2)nc2ccccc2c1=O
- inhibition in vivo at 0.01 mg/kg (Rattus norvegicus [16]): 21.9%
- Activity (Rattus norvegicus [8]): Active
- deltaT (Rattus norvegicus [10]): -1.9 °C
- Activity (Rattus norvegicus [11]): Active

Source: ChEMBL document CHEMBL1275331, “Discovery of a novel 5-HT(3) antagonist/5-HT(1A) agonist 3-amino-5,6,7,8-tetrahydro-2-{4-[4-(quinolin-2-yl)piperazin-1-yl]butyl}quinazolin-4(3H)-one (TZB-30878) as an orally bioavailable agent for irritable bowel syndrome” (J Med Chem, 2010)
